Common to all, as to assay type: protein assay
Experiment [1] deals with T1, Alpha-1,2-mannosidase (BT_2199) (Bacteroides thetaiotaomicron, UniProt Q8A5N9).
T1 sequence (Q8A5N9 whole entry): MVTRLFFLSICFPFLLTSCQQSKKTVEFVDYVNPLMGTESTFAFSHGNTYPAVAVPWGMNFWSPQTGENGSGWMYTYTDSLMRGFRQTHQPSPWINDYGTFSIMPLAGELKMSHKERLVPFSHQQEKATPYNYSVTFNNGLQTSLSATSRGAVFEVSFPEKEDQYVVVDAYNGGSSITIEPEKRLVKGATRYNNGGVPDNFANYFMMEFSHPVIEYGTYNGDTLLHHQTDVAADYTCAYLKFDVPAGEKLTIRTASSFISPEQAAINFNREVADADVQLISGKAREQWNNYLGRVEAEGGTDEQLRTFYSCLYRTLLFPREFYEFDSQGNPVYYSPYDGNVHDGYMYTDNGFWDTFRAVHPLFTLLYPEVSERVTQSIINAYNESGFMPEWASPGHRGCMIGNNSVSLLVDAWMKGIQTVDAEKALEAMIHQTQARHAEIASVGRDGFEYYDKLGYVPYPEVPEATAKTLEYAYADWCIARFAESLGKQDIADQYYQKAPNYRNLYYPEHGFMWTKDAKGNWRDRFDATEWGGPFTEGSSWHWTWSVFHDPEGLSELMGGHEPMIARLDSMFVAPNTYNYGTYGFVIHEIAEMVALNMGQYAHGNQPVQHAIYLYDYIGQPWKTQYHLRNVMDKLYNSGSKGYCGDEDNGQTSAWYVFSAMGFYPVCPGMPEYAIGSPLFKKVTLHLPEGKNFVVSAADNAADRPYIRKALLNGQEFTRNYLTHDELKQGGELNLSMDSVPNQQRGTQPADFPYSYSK
Nature of the experiment: Inhibition of Bacteroides thetaiotaomicron GH92 alpha-mannosidase 2199 assessed as reduction of mannose release using 4NP-mannopyranoside substrate. The method in brief:
(§1)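 Recombinant enzymes expressed in E. coli. Bt3990 was purified by IMAC, anion exchange and size exclusion; Bt2199 by IMAC only. Ki was measured with at least five inhibitor concentrations at a substrate concentration ≪ Km for each enzyme. Ki was taken as the x-axis intercept of a plot of […] against inhibitor concentration.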

The target of experiment [2] is Alpha-1,2-mannosidase (BT_3990) (Bacteroides thetaiotaomicron, UniProt Q8A0N1). Nature of the experiment: Inhibition of Bacteroides thetaiotaomicron GH92 alpha-mannosidase 3990 assessed as reduction of mannose release using 4NP-mannopyranoside substrate. The method in brief: as §1
Sequence of Alpha-1,2-mannosidase (BT_3990) (Q8A0N1 whole entry, change not shown): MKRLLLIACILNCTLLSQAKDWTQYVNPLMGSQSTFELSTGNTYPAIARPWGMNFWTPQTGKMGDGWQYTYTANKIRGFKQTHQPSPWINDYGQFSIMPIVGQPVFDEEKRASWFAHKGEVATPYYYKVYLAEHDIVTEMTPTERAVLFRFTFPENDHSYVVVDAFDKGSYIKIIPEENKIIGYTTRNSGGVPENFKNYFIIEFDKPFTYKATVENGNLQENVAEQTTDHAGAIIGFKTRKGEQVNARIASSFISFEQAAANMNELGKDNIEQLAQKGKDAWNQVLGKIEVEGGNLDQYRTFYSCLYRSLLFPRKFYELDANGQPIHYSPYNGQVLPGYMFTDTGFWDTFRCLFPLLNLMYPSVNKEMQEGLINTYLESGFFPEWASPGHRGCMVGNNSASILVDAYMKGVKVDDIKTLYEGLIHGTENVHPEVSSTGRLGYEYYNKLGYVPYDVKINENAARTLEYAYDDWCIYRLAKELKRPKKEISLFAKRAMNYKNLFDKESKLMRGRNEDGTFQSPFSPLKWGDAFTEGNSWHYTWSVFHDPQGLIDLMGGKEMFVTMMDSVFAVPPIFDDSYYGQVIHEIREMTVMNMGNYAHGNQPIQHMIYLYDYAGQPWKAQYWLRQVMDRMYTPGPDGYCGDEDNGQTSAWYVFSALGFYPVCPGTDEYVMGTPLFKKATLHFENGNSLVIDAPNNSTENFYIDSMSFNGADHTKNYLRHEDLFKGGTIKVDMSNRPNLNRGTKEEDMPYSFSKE
In experiment [3] the target is Alpha-1,2-mannosidase family protein (BT_1032) (Bacteroides thetaiotaomicron, UniProt Q8A8Y5). Nature of the experiment: Inhibition of Bacteroides thetaiotaomicron GH92 alpha-mannosidase 1032 assessed as reduction of mannose release using 4NP-mannopyranoside substrate. In a few lines:
(§2)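 Recombinant His-tagged GH92 enzymes were expressed in E. coli Tuner or B834 and purified by IMAC. Mannose release was measured at 37 °C in 100 mM MOPS, pH 7.0, with 2 mM CaCl2. The read-out was a coupled-enzyme mannose detection system with ATP and NADP+ at 1 mM, following NADPH at 340 nm. At least five inhibitor concentrations were tested, with substrate ≪ Km. Ki was taken from the x-intercept of […] versus inhibitor concentration.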

Experiment [4] has as its target Alpha-1,2-mannosidase (BT_1878) (Bacteroides thetaiotaomicron, UniProt Q8A6K3). Nature of the experiment: Inhibition of Bacteroides thetaiotaomicron GH92 alpha-mannosidase 1878 assessed as reduction of mannose release using 4NP-mannopyranoside substrate. The method in brief: as §2
Experiment [5] addresses Alpha-1,2-mannosidase (BT_2948) (Bacteroides thetaiotaomicron, UniProt Q8A3K6). Nature of the experiment: Inhibition of Bacteroides thetaiotaomicron GH92 alpha-mannosidase 2948 assessed as reduction of mannose release using 4NP-mannopyranoside substrate. The method in brief: as §2
The target in experiment [6] is Alpha-1,2-mannosidase, putative (BT_3130) (Bacteroides thetaiotaomicron, UniProt Q8A325). Nature of the experiment: Inhibition of Bacteroides thetaiotaomicron GH92 alpha-mannosidase 3130 assessed as reduction of mannose release using 4NP-mannopyranoside substrate. The method in brief: as §2
Sequence of Alpha-1,2-mannosidase, putative (BT_3130) (Q8A325 whole entry, change not shown): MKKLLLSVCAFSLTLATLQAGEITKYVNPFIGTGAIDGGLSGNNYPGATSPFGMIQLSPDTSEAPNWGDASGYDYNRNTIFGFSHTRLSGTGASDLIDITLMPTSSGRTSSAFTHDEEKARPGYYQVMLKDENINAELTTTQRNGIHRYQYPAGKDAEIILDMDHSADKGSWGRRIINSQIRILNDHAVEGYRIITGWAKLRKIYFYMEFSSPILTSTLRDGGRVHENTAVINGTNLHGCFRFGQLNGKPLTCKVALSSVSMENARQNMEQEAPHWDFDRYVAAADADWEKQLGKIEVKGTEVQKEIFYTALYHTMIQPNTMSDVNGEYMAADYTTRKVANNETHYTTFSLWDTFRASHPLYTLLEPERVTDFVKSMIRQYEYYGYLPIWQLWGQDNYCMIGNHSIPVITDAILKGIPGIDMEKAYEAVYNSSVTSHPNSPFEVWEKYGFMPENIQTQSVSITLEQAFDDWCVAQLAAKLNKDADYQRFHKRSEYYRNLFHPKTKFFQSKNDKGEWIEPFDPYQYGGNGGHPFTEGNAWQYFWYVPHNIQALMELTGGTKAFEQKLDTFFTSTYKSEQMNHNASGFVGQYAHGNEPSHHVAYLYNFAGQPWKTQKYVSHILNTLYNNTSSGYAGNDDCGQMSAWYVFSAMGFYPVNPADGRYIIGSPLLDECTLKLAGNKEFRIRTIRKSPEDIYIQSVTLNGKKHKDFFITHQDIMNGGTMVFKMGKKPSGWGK
Experiment [7] deals with Alpha-1,2-mannosidase (BT_3784) (Bacteroides thetaiotaomicron, UniProt Q8A182). Nature of the experiment: Inhibition of Bacteroides thetaiotaomicron GH92 alpha-mannosidase 3784 assessed as reduction of mannose release using 4NP-mannopyranoside substrate. The method in brief:
as §2

Experiment [8] has as its target Alpha-1,2-mannosidase (BT_3858) (Bacteroides thetaiotaomicron, UniProt Q8A113). Nature of the experiment: Inhibition of Bacteroides thetaiotaomicron GH92 alpha-mannosidase 3858 assessed as reduction of mannose release using 4NP-mannopyranoside substrate. The method in brief:
as §2

Experiment [9] addresses Glycoside hydrolase family 92 (BT_3962) (Bacteroides thetaiotaomicron, UniProt Q8A0Q9). Nature of the experiment: Inhibition of Bacteroides thetaiotaomicron GH92 alpha-mannosidase 3962 assessed as reduction of mannose release using 4NP-mannopyranoside substrate. The method in brief:
as §2

In experiment [10] the target is Glycoside hydrolase family 92 (BT_3963) (Bacteroides thetaiotaomicron, UniProt Q8A0Q8). Nature of the experiment: Inhibition of Bacteroides thetaiotaomicron GH92 alpha-mannosidase 3963 assessed as reduction of mannose release using 4NP-mannopyranoside substrate. The method in brief: as §2
In experiment [11] the target is Alpha-1,2-mannosidase (BT_3965) (Bacteroides thetaiotaomicron, UniProt Q8A0Q6). Nature of the experiment: Inhibition of Bacteroides thetaiotaomicron GH92 alpha-mannosidase 3965 assessed as reduction of mannose release using 4NP-mannopyranoside substrate. The method in brief: as §2
Experiment [12] deals with Alpha-1,2-mannosidase (BT_3991) (Bacteroides thetaiotaomicron, UniProt Q8A0N0). Nature of the experiment: Inhibition of Bacteroides thetaiotaomicron GH92 alpha-mannosidase 3991 assessed as reduction of mannose release using 4NP-mannopyranoside substrate. In a few lines:
as §2

Experiment [13] concerns the target Alpha-1,2-mannosidase (BT_3994) (Bacteroides thetaiotaomicron, UniProt Q8A0M7). Nature of the experiment: Inhibition of Bacteroides thetaiotaomicron GH92 alpha-mannosidase 3994 assessed as reduction of mannose release using 4NP-mannopyranoside substrate. The method in brief: as §2
Experiment [14] addresses Alpha-1,2-mannosidase, putative (BT_4073) (Bacteroides thetaiotaomicron, UniProt Q8A0E8). Nature of the experiment: Inhibition of Bacteroides thetaiotaomicron GH92 alpha-mannosidase 4073 assessed as reduction of mannose release using 4NP-mannopyranoside substrate. The method in brief:
as §2

The target in experiment [15] is Alpha-1,2-mannosidase (BT_4092) (Bacteroides thetaiotaomicron, UniProt Q8A0C9). Nature of the experiment: Inhibition of Bacteroides thetaiotaomicron GH92 alpha-mannosidase 4092 assessed as reduction of mannose release using 4NP-mannopyranoside substrate. The method in brief: as §2
Experiment [16] addresses Alpha-1,2-mannosidase family protein (BT_4093) (Bacteroides thetaiotaomicron, UniProt Q8A0C8). Nature of the experiment: Inhibition of Bacteroides thetaiotaomicron GH92 alpha-mannosidase 4093 assessed as reduction of mannose release using 4NP-mannopyranoside substrate. The method in brief: as §2

Structures are written as SMILES.

The Ki is the dissociation constant of the complex between target and ligand, obtained from inhibition or displacement.

Sequence of Glycoside hydrolase family 92 (BT_3962) (Q8A0Q9 whole entry, change not shown): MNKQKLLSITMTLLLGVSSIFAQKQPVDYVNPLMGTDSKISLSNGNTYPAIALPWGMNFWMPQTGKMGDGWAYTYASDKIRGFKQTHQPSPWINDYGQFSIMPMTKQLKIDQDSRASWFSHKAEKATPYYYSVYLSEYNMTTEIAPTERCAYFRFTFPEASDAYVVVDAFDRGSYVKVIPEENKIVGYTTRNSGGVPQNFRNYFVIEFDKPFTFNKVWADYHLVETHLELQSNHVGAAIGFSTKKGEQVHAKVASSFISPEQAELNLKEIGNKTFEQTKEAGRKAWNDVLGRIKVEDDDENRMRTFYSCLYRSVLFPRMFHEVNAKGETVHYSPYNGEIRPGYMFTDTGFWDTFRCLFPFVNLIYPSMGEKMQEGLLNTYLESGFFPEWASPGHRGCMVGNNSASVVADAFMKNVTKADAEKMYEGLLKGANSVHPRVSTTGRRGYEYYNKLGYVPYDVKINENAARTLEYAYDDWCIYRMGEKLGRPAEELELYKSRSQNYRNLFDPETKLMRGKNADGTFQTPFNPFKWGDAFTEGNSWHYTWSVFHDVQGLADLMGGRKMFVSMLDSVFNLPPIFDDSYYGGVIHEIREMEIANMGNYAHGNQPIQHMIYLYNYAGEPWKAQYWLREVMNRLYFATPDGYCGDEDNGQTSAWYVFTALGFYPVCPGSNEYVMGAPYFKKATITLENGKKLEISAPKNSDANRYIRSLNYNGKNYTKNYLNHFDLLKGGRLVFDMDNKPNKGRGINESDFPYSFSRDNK
Sequence of Alpha-1,2-mannosidase family protein (BT_4093) (Q8A0C8 whole entry, change not shown): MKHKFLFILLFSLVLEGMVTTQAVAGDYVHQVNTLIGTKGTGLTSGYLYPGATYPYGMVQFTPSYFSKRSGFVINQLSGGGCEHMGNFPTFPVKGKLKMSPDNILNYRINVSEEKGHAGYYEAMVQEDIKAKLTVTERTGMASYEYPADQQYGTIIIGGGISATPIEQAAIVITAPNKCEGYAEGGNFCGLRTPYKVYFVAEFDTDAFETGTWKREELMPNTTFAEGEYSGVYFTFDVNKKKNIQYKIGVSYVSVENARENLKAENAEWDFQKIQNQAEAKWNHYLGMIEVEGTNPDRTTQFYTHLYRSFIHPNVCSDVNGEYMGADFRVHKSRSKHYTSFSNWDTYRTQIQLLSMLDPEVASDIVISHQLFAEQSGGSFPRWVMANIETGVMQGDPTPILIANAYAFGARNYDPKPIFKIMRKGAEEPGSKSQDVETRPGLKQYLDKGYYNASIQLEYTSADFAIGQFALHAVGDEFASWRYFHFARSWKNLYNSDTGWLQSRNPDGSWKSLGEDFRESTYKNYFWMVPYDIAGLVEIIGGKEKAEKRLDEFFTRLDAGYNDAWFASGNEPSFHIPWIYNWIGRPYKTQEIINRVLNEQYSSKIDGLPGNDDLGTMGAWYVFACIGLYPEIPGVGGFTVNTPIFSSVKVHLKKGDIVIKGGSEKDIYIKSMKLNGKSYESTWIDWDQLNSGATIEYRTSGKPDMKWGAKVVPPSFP
Sequence of Alpha-1,2-mannosidase (BT_1878) (Q8A6K3 whole entry, change not shown): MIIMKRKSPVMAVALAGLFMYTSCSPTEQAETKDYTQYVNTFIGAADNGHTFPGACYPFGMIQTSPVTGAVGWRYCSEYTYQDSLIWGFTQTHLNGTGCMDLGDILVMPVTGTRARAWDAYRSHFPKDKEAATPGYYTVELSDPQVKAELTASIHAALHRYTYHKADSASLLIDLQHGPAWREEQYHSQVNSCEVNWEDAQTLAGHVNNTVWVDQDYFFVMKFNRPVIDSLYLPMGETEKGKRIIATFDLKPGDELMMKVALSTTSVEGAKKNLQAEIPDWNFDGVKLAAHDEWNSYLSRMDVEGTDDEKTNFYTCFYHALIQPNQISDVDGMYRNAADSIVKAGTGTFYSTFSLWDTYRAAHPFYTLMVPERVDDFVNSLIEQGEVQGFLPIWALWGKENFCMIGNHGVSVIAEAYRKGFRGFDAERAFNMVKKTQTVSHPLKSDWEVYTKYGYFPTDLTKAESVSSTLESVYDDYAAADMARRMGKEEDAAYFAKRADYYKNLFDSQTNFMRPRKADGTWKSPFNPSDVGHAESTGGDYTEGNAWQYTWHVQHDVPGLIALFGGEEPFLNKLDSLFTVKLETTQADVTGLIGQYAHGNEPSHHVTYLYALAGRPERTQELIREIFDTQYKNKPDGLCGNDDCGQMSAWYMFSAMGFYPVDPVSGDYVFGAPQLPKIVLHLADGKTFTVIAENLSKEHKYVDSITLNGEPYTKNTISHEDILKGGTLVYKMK
Sequence of Alpha-1,2-mannosidase (BT_3784) (Q8A182 whole entry, change not shown): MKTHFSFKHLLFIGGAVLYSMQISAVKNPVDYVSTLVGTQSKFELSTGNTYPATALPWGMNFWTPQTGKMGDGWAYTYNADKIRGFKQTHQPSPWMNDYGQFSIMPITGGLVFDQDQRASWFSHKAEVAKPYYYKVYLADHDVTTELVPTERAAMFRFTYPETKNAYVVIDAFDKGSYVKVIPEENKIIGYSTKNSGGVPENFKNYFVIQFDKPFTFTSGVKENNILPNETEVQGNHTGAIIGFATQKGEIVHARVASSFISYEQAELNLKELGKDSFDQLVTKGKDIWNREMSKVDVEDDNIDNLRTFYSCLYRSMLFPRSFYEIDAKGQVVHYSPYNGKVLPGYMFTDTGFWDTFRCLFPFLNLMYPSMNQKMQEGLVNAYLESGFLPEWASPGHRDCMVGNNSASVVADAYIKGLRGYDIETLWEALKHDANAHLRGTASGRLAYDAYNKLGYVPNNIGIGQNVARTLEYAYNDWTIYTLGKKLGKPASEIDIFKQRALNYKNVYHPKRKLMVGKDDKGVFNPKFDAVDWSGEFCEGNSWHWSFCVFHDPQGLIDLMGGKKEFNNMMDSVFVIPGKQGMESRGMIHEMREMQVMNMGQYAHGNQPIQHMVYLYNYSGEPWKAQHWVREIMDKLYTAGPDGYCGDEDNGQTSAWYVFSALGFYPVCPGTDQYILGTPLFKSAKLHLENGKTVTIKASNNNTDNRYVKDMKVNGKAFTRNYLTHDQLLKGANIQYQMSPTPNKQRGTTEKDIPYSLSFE

Consider `OC[C@H]1NC[C@@H](O)[C@@H](O)[C@@H]1O` [DEOXYMANNOJIRIMYCIN], for which the figures for the Ki in experiment [1] and in [2] were 13000 µM and 12000 µM, respectively.
Turning to `OC[C@@H]1[C@@H](O)[C@H](O)[C@H](O)c2nccn21` [MANNOIMIDAZOLE], the Ki in experiment [3] was 600 µM; in experiment [4], 1800 µM; in experiment [1], 90 µM; in [5] it was 70 µM; in [6], 1 µM; in experiment [7] it was 5800 µM. For the same molecule, the Ki in experiment [8] amounted to 260 µM; in experiment [9], 270 µM; in [10], 790 µM; in experiment [11] it was 0.4 µM; in experiment [12], 46 µM; in experiment [13], 43 µM. Moreover, the Ki in experiment [14] was 360 µM; in [15] it was 1600 µM; in [16] it was 860 µM.

Source of the values: ChEMBL document CHEMBL1250451, “Mechanistic insights into a Ca2+-dependent family of alpha-mannosidases in a human gut symbiont” (Nat Chem Biol, 2010).
